The values below come from ChEMBL document CHEMBL3797115, “Design and synthesis of peptide conjugates of phosphoramide mustard as prodrugs activated by prostate-specific antigen” (Bioorg Med Chem, 2016).

Starred links: 1 amine or outer side, 2 acyl side, 3 side chain; linkers in the order of their positions; H or OH if unused. Non-standard residues stand in square brackets, D forms with d. Residues, ends and D or L forms follow the SMILES beside them. *: point of attachment. X1 = NP(=O)(OCc1c(F)c(F)c(N*)c(F)c1F)N(CCCl)CCCl; X3 = NP(=O)(OCc1c(F)cc(N*)cc1F)N(CCCl)CCCl; X2 = NP(=O)(OCc1ccc(N*)c(F)c1)N(CCCl)CCCl; X5 = NP(=O)(OCc1ccc(N*)cc1F)N(CCCl)CCCl; X4 = NP(=O)(OCc1ccc(N*)cc1)N(CCCl)CCCl; Glutaryl = O=C(CCCC(=O)[*:2])[*:1]; Hyp = O=C(O)[C@@H]1C[C@@H](O)CN1; Chg = N[C@H](C(=O)O)C1CCCCC1

Data set [1] concerns the target T1, Prostate-specific antigen (Homo sapiens, UniProt P07288).
T1 sequence (P07288 whole entry): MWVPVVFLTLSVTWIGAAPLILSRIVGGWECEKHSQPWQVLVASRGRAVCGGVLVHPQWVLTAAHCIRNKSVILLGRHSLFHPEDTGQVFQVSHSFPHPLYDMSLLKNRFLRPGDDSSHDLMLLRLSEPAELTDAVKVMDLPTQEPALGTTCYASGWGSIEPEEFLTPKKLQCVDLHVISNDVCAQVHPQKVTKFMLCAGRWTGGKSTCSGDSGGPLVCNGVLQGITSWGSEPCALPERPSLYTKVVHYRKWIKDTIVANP
Put plainly: Prodrug activation assessed as prostate specific antigen (unknown origin)-mediated drug metabolism in Tris/HCl buffer pH 8 at 0.16 mM by HPLC analysis. The note with it: pH 8, 160 µM, TDE = time-dependent effect. In kind it is ADME. The method in brief: (§1)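 Purified PSA with substrate at 1:100 enzyme/substrate molar ratio, 37 °C, Tris/HCl pH 8.0 with 10 mM CaCl2 and 0.1% Tween-20. Substrate stocks 10 mM in DMSO. Aliquots taken at intervals, quenched with 20% acetonitrile, frozen, then analysed by HPLC for substrate loss. Cleavage site after Gln confirmed by LC/MS.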

For data set [2], the target named is T1, Prostate-specific antigen. The data set is described as follows: Prodrug activation assessed as prostate specific antigen (unknown origin)-mediated drug metabolism in Tris/HCl buffer pH 8 at 100 uM measured as half life by HPLC analysis. In kind it is ADME. Conditions: pH 8, 100 µM. The method in brief: as §1
Data set [3] can be described thus: Half life in Tris buffer pH 8 at 100 uM by HPLC analysis. The class given is ADME. The method in brief: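 Conjugate at 100 µM incubated at 37 °C in 50 mM Tris/HCl pH 8.0 with 10 mM CaCl2 and 0.1% Tween-20, without enzyme. Loss of conjugate followed over time by HPLC to give half-life.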
The subject of data set [4] is LNCaP. The data set is described as follows: Antiproliferative activity against human LNCAP cells expressing prostate specific antigen after 72 hrs by MTT assay. In kind it is functional, cell-based. Summed up:
(§2)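 LNCaP (PSA-producing) and DU145 (non-PSA) cells grown in RPMI 1640 with 10% FBS; 7500 LNCaP or 500 DU145 cells/well, grown 48 h. Medium then switched to serum-free RPMI with 2% TCM, no phenol red. Conjugates 0.01–100 µM for 72 h; medium alone as negative control. MTT 4 h at 37 °C, read at 570 nm; IC50 interpolated from percent of control growth.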
In general terms: Tetrazolium assays rely on reduction of a dye to a coloured formazan, in cell work by metabolically active cells.

Data set [5] can be described thus: Antiproliferative activity against human DU145 cells after 72 hrs by MTT assay. The class given is functional, cell-based. The note with it: DU-145, 72 h. Summed up: as §2
The target in data set [6] is T1, Prostate-specific antigen. The data set is described as follows: Prodrug activation assessed as prostate specific antigen (unknown origin)-mediated drug metabolism in Tris/HCl buffer at pH 8 measured after 2 hrs by HPLC analysis. In kind it is ADME. The note with it: pH 8, 2 h. Summed up:
as §1

A word on the half-life: it is the time in which the quantity being followed falls by half. Low readings indicate rapid decline, high ones slow decline. Usually IC50 stands for the point on the concentration scale where inhibition reaches its midpoint. On to `C[C@H](NC(=O)[C@@H]1C[C@@H](O)CN1C(=O)CCCC(=O)O)C(=O)N[C@@H](CO)C(=O)N[C@H](C(=O)N[C@@H](CCC(N)=O)C(=O)Nc1ccc(COP(N)(=O)N(CCCl)CCCl)c(F)c1)C1CCCCC1` (some centres undefined) (Glutaryl-[Hyp]AS[Chg]Q-X5), for which the Drug metabolism entry in data set [1] is given as “tde”. Moreover, the t1/2 in data set [2] worked out at 0.93 h. In data set [3], this molecule showed a half-life at 100 µM of 105 h. Also, the figures for the IC50 in data set [4] and in data set [5] were 5.3 µM and over 100 µM, respectively.
The matching figures for `C[C@H](NC(=O)[C@@H]1C[C@@H](O)CN1C(=O)CCCC(=O)O)C(=O)N[C@@H](CO)C(=O)N[C@H](C(=O)N[C@@H](CCC(N)=O)C(=O)Nc1ccc(COP(N)(=O)N(CCCl)CCCl)cc1F)C1CCCCC1` (some centres undefined) (Glutaryl-[Hyp]AS[Chg]Q-X2): “tde”, 0.65 h, 465 h, 29 µM and over 100 µM.
The matching figures for `C[C@H](NC(=O)[C@@H]1C[C@@H](O)CN1C(=O)CCCC(=O)O)C(=O)N[C@@H](CO)C(=O)N[C@H](C(=O)N[C@@H](CCC(N)=O)C(=O)Nc1ccc(COP(N)(=O)N(CCCl)CCCl)cc1)C1CCCCC1` (some centres undefined) (Glutaryl-[Hyp]AS[Chg]Q-X4): “tde”, 2.1 h, 46 h, 11 µM and 35 µM.
On to `C[C@H](NC(=O)[C@@H]1C[C@@H](O)CN1C(=O)CCCC(=O)O)C(=O)N[C@@H](CO)C(=O)N[C@H](C(=O)N[C@@H](CCC(N)=O)C(=O)Nc1cc(F)c(COP(N)(=O)N(CCCl)CCCl)c(F)c1)C1CCCCC1` (some centres undefined) (Glutaryl-[Hyp]AS[Chg]Q-X3), for which, in data set [1], the Drug metabolism entry was “tde”. For the same molecule, the t1/2 in data set [2] was 1.7 h. Further, the half-life at 100 µM in data set [3] was 131 h. Further, the figures for the IC50 in data set [4] and in data set [5] were 20 µM and over 100 µM, respectively.
For `COc1cccc2c1C(=O)c1c(O)c3c(c(O)c1C2=O)C[C@](O)(C(=O)CO)C[C@H]3O[C@@H]1C[C@@H](NC(=O)[C@@H](CC(C)C)NC(=O)[C@@H](CO)NC(=O)[C@@H](CCC(N)=O)NC(=O)[C@H](NC(=O)[C@@H](CO)NC(=O)[C@@H](C)NC(=O)[C@@H]2C[C@@H](O)CN2C(=O)CCCC(=O)O)C2CCCCC2)[C@@H](O)[C@@H](C)O1` (stereo in doubt), the Drug metabolism entry in data set [6] is reported as “metabolite_detected”. The t1/2 in data set [2] was determined as 0.6 h. The values for the IC50 in data set [4] and in data set [5] were 1.1 µM and over 100 µM, respectively.
As to `C[C@H](NC(=O)[C@@H]1C[C@@H](O)CN1C(=O)CCCC(=O)O)C(=O)N[C@@H](CO)C(=O)N[C@H](C(=O)N[C@@H](CCC(N)=O)C(=O)Nc1c(F)c(F)c(COP(N)(=O)N(CCCl)CCCl)c(F)c1F)C1CCCCC1` (some centres undefined) (Glutaryl-[Hyp]AS[Chg]Q-X1), the Drug metabolism entry in data set [1] was “tde”. Further, the t1/2 in data set [2] amounted to 1.1 h. In data set [3], the half-life at 100 µM is 178 h. The IC50 in data set [4] and in data set [5] was over 100 µM in each case.
